Experimental data taken from ChEMBL document CHEMBL2016528, “Synthesis and biological evaluation of bifendate-chalcone hybrids as a new class of potential P-glycoprotein inhibitors” (Bioorg Med Chem, 2012).
Activity calls are given as the source filed them. The calls are words filed in the database; no cut-off is given here.

What was measured:
K562 [1] = assay: Cytotoxicity against human K562 cells after 72 hrs by MTS assay; assay type: cell-based; settings: K562, 72 h
Summary of the method: (§1)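 Cells (1×10⁴/well) seeded and grown 24 h, then exposed to a range of compound concentrations for 72 h at 37 °C, 5% CO₂. MTS added for 3 h, absorbance read at 490 nm. IC50 = concentration giving 50% growth decrease, taken from dose–response curves; mean of triplicate experiments. K562/A02 is the adriamycin-induced P-gp-overexpressing subline.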

[2] = Growth inhibition of human K562/A02 cells at 10 uM after 72 hrs by MTS assay; assay type: cell-based; settings: read-out: GI
Summary of the method: (§2)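 K562 and K562/A02 cells given compound alone at 10 µM for 72 h. Survival measured by MTS and expressed as percent of untreated control. Three independent experiments.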

[3] = target: T1, ATP-dependent translocase ABCB1 (Homo sapiens, UniProt P08183); assay: Inhibition of P-glycoprotein in human K562/A02 cells assessed as potentiation of adriamycin-induced cytotoxicity at 10 uM preincubated for 24 hrs followed by washout before addition of adriamycin measured after 72 hrs by MTS assay (reference value: 33.59 uM); assay type: cell-based; settings: k562/a02, 72 h
T1 sequence (P08183 whole entry): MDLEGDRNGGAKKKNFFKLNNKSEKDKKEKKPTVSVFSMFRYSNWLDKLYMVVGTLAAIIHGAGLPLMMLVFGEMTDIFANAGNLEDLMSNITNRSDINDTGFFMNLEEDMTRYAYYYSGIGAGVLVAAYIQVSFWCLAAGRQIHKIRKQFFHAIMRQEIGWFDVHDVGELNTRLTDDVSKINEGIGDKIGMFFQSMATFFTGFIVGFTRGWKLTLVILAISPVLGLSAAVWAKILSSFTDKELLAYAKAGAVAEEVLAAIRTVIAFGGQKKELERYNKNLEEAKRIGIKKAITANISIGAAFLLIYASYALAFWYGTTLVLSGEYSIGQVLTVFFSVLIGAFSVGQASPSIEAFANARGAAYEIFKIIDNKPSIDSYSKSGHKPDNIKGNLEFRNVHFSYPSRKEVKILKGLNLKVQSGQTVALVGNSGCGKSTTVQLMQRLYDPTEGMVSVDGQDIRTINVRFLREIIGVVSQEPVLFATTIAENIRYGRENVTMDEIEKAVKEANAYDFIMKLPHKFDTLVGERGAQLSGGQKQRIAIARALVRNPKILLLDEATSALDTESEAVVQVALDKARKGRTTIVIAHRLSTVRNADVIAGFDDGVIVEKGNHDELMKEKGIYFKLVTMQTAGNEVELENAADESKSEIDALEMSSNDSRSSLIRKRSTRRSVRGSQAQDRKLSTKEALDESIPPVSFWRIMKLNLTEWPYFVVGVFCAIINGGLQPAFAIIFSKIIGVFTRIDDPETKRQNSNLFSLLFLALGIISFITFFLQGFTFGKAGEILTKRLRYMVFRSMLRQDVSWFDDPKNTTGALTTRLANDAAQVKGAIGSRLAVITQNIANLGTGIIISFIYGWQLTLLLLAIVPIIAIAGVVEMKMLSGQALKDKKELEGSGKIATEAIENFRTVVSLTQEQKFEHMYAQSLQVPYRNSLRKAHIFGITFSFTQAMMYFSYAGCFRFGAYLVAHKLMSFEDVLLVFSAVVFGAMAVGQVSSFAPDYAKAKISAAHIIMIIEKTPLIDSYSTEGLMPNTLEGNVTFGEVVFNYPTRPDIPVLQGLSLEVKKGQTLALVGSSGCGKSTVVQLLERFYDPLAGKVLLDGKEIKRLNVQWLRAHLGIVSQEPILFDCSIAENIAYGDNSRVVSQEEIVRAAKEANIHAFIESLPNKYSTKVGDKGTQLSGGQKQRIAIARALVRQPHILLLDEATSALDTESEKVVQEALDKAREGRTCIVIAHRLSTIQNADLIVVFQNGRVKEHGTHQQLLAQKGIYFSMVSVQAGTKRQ
Summary of the method: (§3)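 K562/A02 cells (1×10⁵/well) cultured overnight, then treated with 10 µM compound for 24 h. Washed three times with PBS and moved to compound-free medium. ADR at various concentrations added 0, 6, 12 or 24 h after removal, then 72 h further incubation. Read by MTS at 490 nm; ADR IC50 derived; mean ± S.E. of triplicates.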

[4] = Down regulation of P-gp level in human K562/A02 cells at 10 uM after 72 hrs by Western blotting analysis; assay type: functional, cell-based
[5] = Cytotoxicity against human K562/A02 cells overexpress P-gp after 72 hrs by MTS assay; assay type: ADME, cell-based; settings: K562/A02, 72 h; summary of the method: as §1
[6] = Growth inhibition of human K562 cells at 10 uM after 72 hrs by MTS assay; assay type: cell-based; settings: read-out: GI; summary of the method: as §2
[7] = Cytotoxicity against human K562/A02 cells assessed as survival rate at 10 uM after 72 hrs by MTS assay; assay type: cell-based; settings: read-out: Activity; summary of the method: as §2
[8] = target: T1, ATP-dependent translocase ABCB1; assay: Inhibition of P-glycoprotein in human K562/A02 cells assessed as potentiation of adriamycin-induced cytotoxicity by measuring survival rate at 10 uM after 72 hrs by MTS assay (reference value: 95%); assay type: cell-based; settings: k562/a02, 72 h
[9] = Effect on P-gp ATPase activity assessed as relative light units at 40 uM by P-gp-GloTM assay (reference value: 242328 +/- 1398 RLU)
K562/A02 [10] = assay: Inhibition of Pgp-mediated rhodamine 123 efflux in human K562/A02 cells assessed as intracellular rhodamine 123 accumulation preincubated for 30 mins measured after 60 mins by fluorescence microscopy relative to control; assay type: cell-based
Summary of the method: (§4)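 Efflux assay: K562/A02 cells incubated 30 min with 0.5 µM rhodamine 123 plus compound (0.33, 3.3 or 10 µM). Cells washed twice with PBS, resuspended in medium and left 60 min at 37 °C to efflux dye. Retained dye viewed by fluorescence microscopy, with flow cytometry in parallel; 0.1% DMSO as vehicle control.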

[11] = target: T1, ATP-dependent translocase ABCB1; assay: Inhibition of P-glycoprotein in human K562/A02 cells assessed as potentiation of adriamycin-induced cytotoxicity at 10 uM preincubated for 24 hrs followed by washout addition of adriamycin at 12 hrs post washout measured after 72 hrs by MTS assay (reference value: 54.11 uM); assay type: cell-based; settings: k562/a02, 72 h; summary of the method: as §3
[12] = target: T1, ATP-dependent translocase ABCB1; assay: Inhibition of P-glycoprotein in human K562/A02 cells assessed as potentiation of adriamycin-induced cytotoxicity by measuring survival rate at 2.5 uM after 72 hrs by MTS assay (reference value: 95%); assay type: cell-based; settings: k562/a02, 72 h
Summary of the method: (§5)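 ADR at 3.5 µM (K562/A02) or 0.2 µM (K562), alone or combined with compound at 2.5, 5 or 10 µM, for 72 h. Survival measured by MTS and given as percent growth of untreated control. Mean ± S.D. of three independent experiments; statistics versus ADR alone.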

K562/A02 [13] = assay: Inhibition of Pgp-mediated rhodamine 123 efflux in human K562/A02 cells assessed as intracellular rhodamine 123 accumulation at 3.3 uM preincubated for 30 mins measured after 60 mins by fluorescence microscopy relative to control; assay type: cell-based; summary of the method: as §4
[14] = Down regulation of P-gp mRNA level in human K562/A02 cells at 10 uM after 72 hrs by RT-PCR analysis; assay type: functional, cell-based
[15] = target: T1, ATP-dependent translocase ABCB1; assay: Inhibition of P-glycoprotein in human K562/A02 cells assessed as potentiation of adriamycin-induced cytotoxicity at 10 uM preincubated for 24 hrs followed by washout addition of adriamycin at 24 hrs post washout measured after 72 hrs by MTS assay (reference value: 51.67 uM); assay type: cell-based; settings: k562/a02, 72 h; summary of the method: as §3
K562 [16] = assay: Potentiation of adriamycin-induced cytotoxicity against human K562 cells at 2.5 to 10 uM after 72 hrs by MTS assay; assay type: functional, cell-based; summary of the method: as §5
[17] = target: T1, ATP-dependent translocase ABCB1; assay: Inhibition of P-glycoprotein in human K562/A02 cells assessed as potentiation of adriamycin-induced cytotoxicity by measuring survival rate at 5 uM after 72 hrs by MTS assay (reference value: 95%); assay type: cell-based; settings: k562/a02, 72 h; summary of the method: as §5
[18] = target: T1, ATP-dependent translocase ABCB1; assay: Inhibition of P-glycoprotein in human K562/A02 cells assessed as potentiation of adriamycin-induced cytotoxicity at 2.5 to 10 uM after 72 hrs by MTS assay; assay type: cell-based; settings: k562/a02, 72 h; summary of the method: as §5
[19] = target: T1, ATP-dependent translocase ABCB1; assay: Inhibition of P-glycoprotein in human K562/A02 cells assessed as potentiation of adriamycin-induced cytotoxicity at 10 uM preincubated for 24 hrs followed by washout addition of adriamycin at 6 hrs post washout measured after 72 hrs by MTS assay (reference value: 35.15 uM); assay type: cell-based; settings: k562/a02, 72 h; summary of the method: as §3
K562 [20] = assay: Induction of rhodamine-123 accumulation in human K562 cells preincubated for 1 hr prior rhodamine 123 addition measured after 30 mins by flow cytometry relative to control; assay type: functional, cell-based
Summary of the method: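 Cells (1×10⁶) pre-incubated with compound or 0.1% DMSO vehicle at 37 °C for 1 h. Rhodamine 123 then added to 0.5 µM for 30 min. Cell-associated fluorescence read by flow cytometry. Fold change = fluorescence divided by that of DMSO control cells; mean ± S.D. of three independent experiments.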

K562/A02 [21] = assay: Growth inhibition of human K562/A02 cells at 3.5 uM after 72 hrs by MTS assay; assay type: functional, cell-based; summary of the method: as §5
P-glycoprotein (P-gp) = assay: Ratio of IC50 for human K562/A02 cells overexpress P-gp to IC50 for human K562 cells; assay type: cell-based; settings: K562/A02 cells overexpressing P-gp and parental K562 cells, read-out: Ratio IC50
K562 [22] = assay: Growth inhibition of human K562 cells at 0.2 uM after 72 hrs by MTS assay; assay type: functional, cell-based; summary of the method: as §5
[23] = Effect on P-gp ATPase activity assessed as relative light units at 200 uM by P-gp-GloTM assay
Summary of the method: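 P-gp ATPase measured by luminescence of remaining ATP; RLU inversely related to ATPase activity. Means of three separate experiments; Student's t test against untreated.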

## COC(=O)c1cc(OC)c2c(c1-c1c(/C=C/C(=O)c3cc(C)ccc3C)cc(OC)c3c1OCO3)OCO2
K562 [1]
  IC50: > 200 µM
[2]
  inhibition at 72 h, 10 µM: < 10%
[3]
  inhibition (INH): Active
[4]
  Activity: inactive
[5]
  IC50: > 200 µM
[6]
  inhibition at 72 h, 10 µM: < 10%
[7]
  viability at 72 h, 10 µM: 95%
[8]
  Activity: 5%
[9]
  RLU: 271000
K562/A02 [10]
  inhibition: Dose-dependent effect
[11]
  inhibition (INH): Active
[12]
  Activity: 46%
K562/A02 [13]
  inhibition: Active
[14]
  Activity: inactive
[15]
  inhibition (INH): Active
K562 [16]
  Activity: inactive
[17]
  Activity: 20%
[18]
  inhibition (INH): Active
[19]
  inhibition (INH): Active
K562 [20]
  Activity: inactive

## COc1ccc(CCN(C)CCCC(C#N)(c2ccc(OC)c(OC)c2)C(C)C)cc1OC (stereo not given)
[2]
  inhibition at 72 h, 10 µM: < 10%
[3]
  inhibition (INH): Active
[6]
  inhibition at 72 h, 10 µM: < 10%
K562 [16]
  Activity: inactive
K562 [20]
  Activity: inactive

## COC(=O)c1cc(OC)c2c(c1-c1c(/C=C/C(=O)c3ccc(O)cc3)cc(OC)c3c1OCO3)OCO2
K562 [1]
  IC50: > 100 µM
[5]
  IC50: > 100 µM

## COC(=O)c1cc(OC)c2c(c1-c1c(/C=C/C(=O)c3ccc([N+](=O)[O-])cc3)cc(OC)c3c1OCO3)OCO2
K562 [1]
  IC50: 73.4 µM
[5]
  IC50: > 100 µM

## COC(=O)c1cc(OC)c2c(c1-c1c(/C=C/C(=O)c3ccccc3OC)cc(OC)c3c1OCO3)OCO2
K562 [1]
  IC50: > 200 µM
[2]
  inhibition at 72 h, 10 µM: < 10%
[4]
  Activity: inactive
[5]
  IC50: > 200 µM
[6]
  inhibition at 72 h, 10 µM: < 10%
[14]
  Activity: inactive
[18]
  inhibition (INH): Active
K562 [20]
  Activity: inactive

## COC(=O)c1cc(OC)c2c(c1-c1c(/C=C(\C#N)C(=O)c3cc(OC)c(OC)c(OC)c3)cc(OC)c3c1OCO3)OCO2
K562 [1]
  IC50: 60.3 µM
[5]
  IC50: 38.9 µM

## COC(=O)c1cc(OC)c2c(c1-c1c(/C=C/C(=O)c3ccc(OC)cc3)cc(OC)c3c1OCO3)OCO2
K562 [1]
  IC50: > 100 µM
[5]
  IC50: > 100 µM

## COC(=O)c1cc(OC)c2c(c1-c1c(/C=C(\C#N)C(=O)c3ccc(OC)cc3)cc(OC)c3c1OCO3)OCO2
K562 [1]
  IC50: > 100 µM
[5]
  IC50: 37.2 µM

## COC(=O)c1cc(OC)c2c(c1-c1c(/C=C/C(=O)c3ccccc3)cc(OC)c3c1OCO3)OCO2
K562 [1]
  IC50: > 100 µM
[5]
  IC50: > 100 µM

## COC(=O)c1cc(OC)c2c(c1-c1c(C(=O)OC)cc(OC)c3c1OCO3)OCO2 [BIFENDATE]
K562 [1]
  IC50: > 100 µM
[5]
  IC50: > 100 µM

## COC(=O)c1cc(OC)c2c(c1-c1c(/C=C/C(=O)c3cc(OC)c(OC)c(OC)c3)cc(OC)c3c1OCO3)OCO2
K562 [1]
  IC50: 172 µM
[2]
  inhibition at 72 h, 10 µM: < 10%
[5]
  IC50: > 200 µM
[6]
  inhibition at 72 h, 10 µM: < 10%
K562 [20]
  Activity: inactive

## COC(=O)c1cc(OC)c2c(c1-c1c(/C=C/C(=O)c3cc(OC)ccc3OC)cc(OC)c3c1OCO3)OCO2
K562 [1]
  IC50: > 200 µM
[2]
  inhibition at 72 h, 10 µM: < 10%
[4]
  Activity: inactive
[5]
  IC50: > 200 µM
[6]
  inhibition at 72 h, 10 µM: < 10%
[14]
  Activity: inactive
[18]
  inhibition (INH): Active
K562 [20]
  Activity: inactive

## COC(=O)c1cc(OC)c2c(c1-c1c(/C=C/C(=O)c3ccc(OC)cc3OC)cc(OC)c3c1OCO3)OCO2
K562 [1]
  IC50: > 100 µM
[5]
  IC50: > 100 µM

## COC(=O)c1cc(OC)c2c(c1-c1c(/C=C(\C#N)C(=O)c3ccc(C)cc3)cc(OC)c3c1OCO3)OCO2
K562 [1]
  IC50: 61.3 µM
[5]
  IC50: 48.4 µM

## COc1cccc2c1C(=O)c1c(O)c3c(c(O)c1C2=O)C[C@@](O)(C(=O)CO)C[C@@H]3O[C@H]1C[C@H](N)[C@H](O)[C@H](C)O1 [DOXORUBICIN]
K562 [1]
  IC50: 0.43 µM
K562/A02 [21]
  growth inhibition (GI): inactive
[5]
  IC50: 46.7 µM
P-glycoprotein (P-gp)
  selectivity ratio: 108
K562 [22]
  growth inhibition (GI): inactive

## SODIUM ORTHOVANAD
[23]
  RLU: 282000
